Results as given in ChEMBL document CHEMBL1821590, “Novel dihydropyrimidines and its pyrazole derivatives: synthesis and pharmacological screening” (Eur J Med Chem, 2011).
Converted amounts (≈) assume the structure as drawn.

Tests used:
Assay type in all cases: functional
[1] = Antioxidant activity assessed as nitric oxide radical scavenging activity after 150 mins
Method in brief: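 10 mM sodium nitroprusside (4 mL), PBS pH 7.4 (1 mL) and sample or ascorbic acid in DMSO (1 mL, 12.5–100 µg/mL), incubated 150 min at 25 °C. Nitrite detected with sulphanilic acid (5 min) then naphthylethylenediamine (30 min, diffused light). Read at […]. Triplicate. % inhibition = [1 − (Vt/Vc)] × 100. IC50 derived from it.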

[2] = Antioxidant activity assessed as hydrogen peroxide scavenging activity after 10 mins
Method in brief: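 H2O2 (20 mM) in PBS pH 7.4. 1 mL of sample or ascorbic acid in methanol (12.5–100 µg/mL) added to 2 mL H2O2 solution. A230 read after 10 min. % inhibition = [1 − (Vt/Vc)] × 100. Triplicate, averaged. IC50 derived from % inhibition across concentrations.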

[3] = Antioxidant activity assessed as inhibition of lipid peroxidation using egg lecithin liposomes incubated for 1 hr
Method in brief: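 Egg lecithin (3 mg/mL, phosphate buffer pH 7.4) sonicated 10 min to form liposomes. Sample or ascorbic acid (12.5–100 µg/mL) added. Peroxidation induced with FeCl3 and L-ascorbic acid, 1 h at 37 °C. Stopped with HCl/TCA/TBA/BHA, boiled 15 min, centrifuged, supernatant read at 532 nm. Triplicate. % inhibition vs control. IC50 derived.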

[4] = Antioxidant activity assessed as potassium ferricyanide ion reducing power after 20 mins
Method in brief: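 Oyaizu method. Samples or ascorbic acid in DMF (12.5–100 µg/mL) mixed with 0.2 M phosphate buffer pH 6.6 and 1% potassium ferricyanide, 20 min at 50 °C. 10% TCA added, centrifuged. Supernatant mixed with water and 0.1% FeCl3, read at 700 nm. % = [(Vt/Vc) − 1] × 100. IC50 derived.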

[5] = Antiinflammatory activity assessed as inhibition of albumin denaturation at 100 ug/ml by UV-visible spectrophotometry
Method in brief: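 Compounds dissolved in minimal DMF, diluted in PBS pH 7.4 (final DMF <2.5%). 1 mL test solution (100 µg/mL) plus 1 mL 1% albumin in PBS, 15 min at 27 ± 1 °C, then heated 10 min at 60 ± 1 °C. After cooling, turbidity read at 660 nm. % inhibition = [(Vt/Vc) − 1] × 100 against a no-drug control. Triplicate, averaged. Diclofenac standard.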

Metaphire posthuma [6] = assay: Anthelmintic activity against Pheretima posthuma assessed as time taken for complete parasite paralysis at 0.1% w/v
Method in brief: (§1)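 Earthworms (Pheretima posthuma) exposed to test solutions at 0.1, 0.2 and 0.5% w/v; time in minutes to complete paralysis (worms motionless) recorded. Albendazole as standard. Mean of three determinations ± S.D.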

Metaphire posthuma [7] = assay: Anthelmintic activity against Pheretima posthuma assessed as time taken for complete parasite paralysis at 0.2% w/v; method in brief: as §1
Metaphire posthuma [8] = assay: Anthelmintic activity against Pheretima posthuma assessed as time taken for complete parasite paralysis at 0.5% w/v; method in brief: as §1
Metaphire posthuma [9] = assay: Anthelmintic activity against Pheretima posthuma assessed as time taken for parasite death at 0.1% w/v
Method in brief: (§2)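 Earthworms (Pheretima posthuma, spelled Perituma posthuma in text) exposed to test compounds at 0.1, 0.2 and 0.5% w/v. Albendazole served as standard, with an untreated control. Paralysis was recorded as the time until worms became motionless, then time to death was recorded, in minutes. Each value is the mean of three determinations with S.D.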

Metaphire posthuma [10] = assay: Anthelmintic activity against Pheretima posthuma assessed as time taken for parasite death at 0.2% w/v; method in brief: as §2
Metaphire posthuma [11] = assay: Anthelmintic activity against Pheretima posthuma assessed as time taken for parasite death at 0.5% w/v; method in brief: as §2
Escherichia coli [12] = assay: Antimicrobial activity against Escherichia coli at 25 ug/ml by agar plate diffusion technique; conditions: read-out: IZ
Method in brief: (§3)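 Agar plate diffusion against E. coli, P. aeruginosa, S. aureus and B. subtilis, with compounds at 25, 50 and 100 µg/mL. Streptomycin as standard.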

Escherichia coli [13] = assay: Antimicrobial activity against Escherichia coli at 50 ug/ml by agar plate diffusion technique; conditions: read-out: IZ; method in brief: as §3
Escherichia coli [14] = assay: Antimicrobial activity against Escherichia coli at 100 ug/ml by agar plate diffusion technique; conditions: read-out: IZ; method in brief: as §3
Pseudomonas aeruginosa [15] = assay: Antimicrobial activity against Pseudomonas aeruginosa at 25 ug/ml by agar plate diffusion technique; conditions: read-out: IZ; method in brief: as §3
Pseudomonas aeruginosa [16] = assay: Antimicrobial activity against Pseudomonas aeruginosa at 50 ug/ml by agar plate diffusion technique; conditions: read-out: IZ; method in brief: as §3
Pseudomonas aeruginosa [17] = assay: Antimicrobial activity against Pseudomonas aeruginosa at 100 ug/ml by agar plate diffusion technique; conditions: read-out: IZ; method in brief: as §3
Bacillus subtilis [18] = assay: Antimicrobial activity against Bacillus subtilis at 25 ug/ml by agar plate diffusion technique; conditions: read-out: IZ; method in brief: as §3
Bacillus subtilis [19] = assay: Antimicrobial activity against Bacillus subtilis at 50 ug/ml by agar plate diffusion technique; conditions: read-out: IZ; method in brief: as §3
Bacillus subtilis [20] = assay: Antimicrobial activity against Bacillus subtilis at 100 ug/ml by agar plate diffusion technique; conditions: read-out: IZ; method in brief: as §3
Staphylococcus aureus [21] = assay: Antimicrobial activity against Staphylococcus aureus at 25 ug/ml by agar plate diffusion technique; conditions: read-out: IZ; method in brief: as §3
Staphylococcus aureus [22] = assay: Antimicrobial activity against Staphylococcus aureus at 50 ug/ml by agar plate diffusion technique; conditions: read-out: IZ; method in brief: as §3
Staphylococcus aureus [23] = assay: Antimicrobial activity against Staphylococcus aureus at 100 ug/ml by agar plate diffusion technique; conditions: read-out: IZ; method in brief: as §3
Candida albicans [24] = assay: Antimicrobial activity against Candida albicans at 25 ug/ml by paper disc method; conditions: read-out: IZ
Method in brief: (§4)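 Paper disc method against A. niger and C. albicans, with compounds at 25, 50 and 100 µg/mL. Amphotericin-B as standard.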

Candida albicans [25] = assay: Antimicrobial activity against Candida albicans at 50 ug/ml by paper disc method; conditions: read-out: IZ; method in brief: as §4
Candida albicans [26] = assay: Antimicrobial activity against Candida albicans at 100 ug/ml by paper disc method; conditions: read-out: IZ; method in brief: as §4
Aspergillus niger [27] = assay: Antimicrobial activity against Aspergillus niger at 25 ug/ml by paper disc method; conditions: read-out: IZ; method in brief: as §4
Aspergillus niger [28] = assay: Antimicrobial activity against Aspergillus niger at 50 ug/ml by paper disc method; conditions: read-out: IZ; method in brief: as §4
Aspergillus niger [29] = assay: Antimicrobial activity against Aspergillus niger at 100 ug/ml by paper disc method; conditions: read-out: IZ; method in brief: as §4

Compound `Cn1c(NN)nc(-c2ccc(Cl)cc2)c(C#N)c1=O` has an IC50 [1] of 59 µg/mL (≈ 214 µM), an IC50 [2] of 41 µg/mL (≈ 149 µM) and an IC50 [3] of 46 µg/mL (≈ 167 µM). The IC50 [4] was 44 µg/mL (≈ 160 µM), the inhibition [5] was 61.2% and the Time (Metaphire posthuma [6]) was 42.1 min. For the same compound, the Time (Metaphire posthuma [7]) was 40.13 min, the Time (Metaphire posthuma [8]) was 37.67 min and the Time (Metaphire posthuma [9]) was 58.3 min. It also gave a Time (Metaphire posthuma [10]) of 46.45 min, a Time (Metaphire posthuma [11]) of 42.54 min and a zone of inhibition at 25 µg/mL (Escherichia coli [12]) of 8.18 mm. The zone of inhibition at 50 µg/mL (Escherichia coli [13]) was 10.9 mm, the zone of inhibition at 100 µg/mL (Escherichia coli [14]) was 12.4 mm and the zone of inhibition at 25 µg/mL (Pseudomonas aeruginosa [15]) was 7.64 mm. For the same compound, the zone of inhibition at 50 µg/mL (Pseudomonas aeruginosa [16]) was 10.2 mm, the zone of inhibition at 100 µg/mL (Pseudomonas aeruginosa [17]) was 14.9 mm and the zone of inhibition at 25 µg/mL (Bacillus subtilis [18]) was 10.2 mm. For the same compound, the zone of inhibition at 50 µg/mL (Bacillus subtilis [19]) was 16 mm, the zone of inhibition at 100 µg/mL (Bacillus subtilis [20]) was 24.1 mm and the zone of inhibition at 25 µg/mL (Staphylococcus aureus [21]) was 11.2 mm. The zone of inhibition at 50 µg/mL (Staphylococcus aureus [22]) was 15.5 mm, the zone of inhibition at 100 µg/mL (Staphylococcus aureus [23]) was 20.6 mm and the zone of inhibition at 25 µg/mL (Candida albicans [24]) was 12.8 mm. The zone of inhibition at 50 µg/mL (Candida albicans [25]) was 15.7 mm, the zone of inhibition at 100 µg/mL (Candida albicans [26]) was 17.3 mm and the zone of inhibition at 25 µg/mL (Aspergillus niger [27]) was 14.6 mm. For the same compound, the zone of inhibition at 50 µg/mL (Aspergillus niger [28]) was 16.8 mm and the zone of inhibition at 100 µg/mL (Aspergillus niger [29]) was 21.4 mm.
`CCOC(=O)c1cnn(-c2nc(-c3ccccc3F)c(C#N)c(=O)n2C)c1N` showed an IC50 [1] of 87 µg/mL (≈ 228 µM), an IC50 [2] of 86 µg/mL (≈ 225 µM) and an IC50 [3] of 94 µg/mL (≈ 246 µM). The IC50 [4] was 69 µg/mL (≈ 180 µM), the inhibition [5] was 48.9% and the Time (Metaphire posthuma [6]) was 70.67 min. For the same compound, the Time (Metaphire posthuma [7]) was 68.48 min, the Time (Metaphire posthuma [8]) was 48.38 min and the Time (Metaphire posthuma [9]) was 88.45 min. For the same compound, the Time (Metaphire posthuma [10]) was 80.74 min, the Time (Metaphire posthuma [11]) was 60.77 min and the zone of inhibition at 25 µg/mL (Escherichia coli [12]) was 15.1 mm. For the same compound, the zone of inhibition at 50 µg/mL (Escherichia coli [13]) was 22.3 mm, the zone of inhibition at 100 µg/mL (Escherichia coli [14]) was 27.5 mm and the zone of inhibition at 25 µg/mL (Pseudomonas aeruginosa [15]) was 12.7 mm. For the same compound, the zone of inhibition at 50 µg/mL (Pseudomonas aeruginosa [16]) was 16.1 mm, the zone of inhibition at 100 µg/mL (Pseudomonas aeruginosa [17]) was 26.2 mm and the zone of inhibition at 25 µg/mL (Bacillus subtilis [18]) was 14.8 mm. It also gave a zone of inhibition at 50 µg/mL (Bacillus subtilis [19]) of 19.3 mm, a zone of inhibition at 100 µg/mL (Bacillus subtilis [20]) of 28 mm and a zone of inhibition at 25 µg/mL (Staphylococcus aureus [21]) of 15.8 mm. The zone of inhibition at 50 µg/mL (Staphylococcus aureus [22]) was 20.8 mm, the zone of inhibition at 100 µg/mL (Staphylococcus aureus [23]) was 26.7 mm and the zone of inhibition at 25 µg/mL (Candida albicans [24]) was 12 mm. The zone of inhibition at 50 µg/mL (Candida albicans [25]) was 15.2 mm, the zone of inhibition at 100 µg/mL (Candida albicans [26]) was 21.2 mm and the zone of inhibition at 25 µg/mL (Aspergillus niger [27]) was 11.9 mm. The zone of inhibition at 50 µg/mL (Aspergillus niger [28]) was 14.1 mm and the zone of inhibition at 100 µg/mL (Aspergillus niger [29]) was 21.2 mm.
